# Measured values gathered from unrelated publications.
# ache: Acetylcholinesterase (ache, Electrophorus electricus, UniProt O42275)
# MAP3K21: Mitogen-activated protein kinase kinase kinase 21 (MAP3K21, Homo sapiens, UniProt Q5TCX8)
# STK17B: Serine/threonine-protein kinase 17B (STK17B, Homo sapiens, UniProt O94768)
# STK32A: Serine/threonine-protein kinase 32A (STK32A, Homo sapiens, UniProt Q8WU08)
SMILES,target,assay,conditions,endpoint,result
COc1cc2c(cc1OC)C(=O)N(Cc1ccc3ccccc3n1)C2,ache,"enzyme activity, inhibitor",1 µM,inhibition,3.28%
CCCOc1ccc(OC)c(F)c1C(=O)c1ccc(C(=O)N[C@@H]2CNC[C@H]2NC(=O)c2ccc3[nH]ncc3c2)cc1,"RAC-gamma serine/threonine-protein kinase (AKT3, Homo sapiens, UniProt Q9Y243)","enzyme activity, inhibitor",0.5 µM,remaining activity,44%
COc1ccc2[nH]cc(CCN3Cc4cc(OC)c(OC)cc4C3=O)c2c1,ache,"enzyme activity, inhibitor",1 µM,inhibition,3.28%
CCCCCCCOc1ccc(CCC(N)(CO)COP(=O)(O)O)cc1C(F)(F)F (centres unmarked),"Sphingosine 1-phosphate receptor 1 (S1PR1, Homo sapiens, UniProt P21453)","calcium signal, agonist, fluorescence",,Emax,92%
CC(C)(C)c1nc2c(s1)c1nc(N)ncc1c1ccc(NS(=O)(=O)c3c(F)cccc3F)c(F)c12,MAP3K21,"enzyme activity, inhibitor, radiometric",1 µM,remaining activity,90%
O=C(NCCCNc1nc(Nc2cccc(NC(=O)N3CCCC3)c2)ncc1Br)C1CCC1,STK17B,"enzyme activity, inhibitor, radiometric",1 µM,remaining activity,0%
COc1cc2c(cc1OC)C(=O)N(Cc1ccccn1)C2,ache,"enzyme activity, inhibitor",1 µM,inhibition,4.59%
NS(=O)(=O)c1ccc(CNc2ccnc(Nc3cccc(NC(=O)N4CCCC4)c3)n2)cc1,STK17B,"enzyme activity, inhibitor, radiometric",1 µM,remaining activity,96%
O[C@@H]1[C@H](O)CO[C@H]1n1cnc2c(NCc3cccc(Cl)c3)ncnc21,"Adenosine receptor A1 (ADORA1, Homo sapiens, UniProt P30542)","ligand displacement, radioligand","10 µM, cell membranes",inhibition,35%
Cn1c2c(Cl)c(Cl)ccc2c2cc[nH]c(=O)c21,STK32A,"thermal stability, DSF",10 µM,ΔTm,-0.4 °C
c1cc(CN2CCOCC2)cc(Nc2ncc(C3CC3)c(NCCc3c[nH]cn3)n2)c1,STK17B,"enzyme activity, inhibitor, radiometric",1 µM,remaining activity,14%
CC(C)(C)c1nc(-c2cccc(NS(=O)(=O)c3c(F)cccc3F)c2F)c(-c2ccnc(N)n2)s1,"Ribosomal protein S6 kinase beta-2 (RPS6KB2, Homo sapiens, UniProt Q9UBS0)","enzyme activity, inhibitor, radiometric",1 µM,remaining activity,98%
NS(=O)(=O)c1ccc(CNc2ccnc(Nc3cccc(CN4CCOCC4)c3)n2)cc1,STK17B,"enzyme activity, inhibitor, radiometric",1 µM,remaining activity,96%
FC(F)(F)Oc1cccc(-c2cnc3ccc(-c4ccncc4)nn23)c1,"Mitogen-activated protein kinase kinase kinase kinase 3 (MAP4K3, Homo sapiens, UniProt Q8IVH8)","enzyme activity, inhibitor, radiometric",5 µM,activity vs control,39%
COc1cc2c(cc1OC)C(=O)N(Cc1n[nH]c3ccccc13)C2,ache,"enzyme activity, inhibitor",1 µM,inhibition,5.12%
O=C(NCCCNc1nc(Nc2cccc(NC(=O)N3CCCC3)c2)ncc1I)c1cccs1,STK17B,"enzyme activity, inhibitor, radiometric",1 µM,remaining activity,4%
N#CC1c2c([nH]c3c(Cl)c(Cl)ccc23)C(=O)NC12CCCCC2 (racemic),STK32A,"thermal stability, DSF",10 µM,ΔTm,0.1 °C
Brc1cnc(Nc2cccc(CN3CCOCC3)c2)nc1NCCc1c[nH]cn1,STK17B,"enzyme activity, inhibitor, radiometric",1 µM,remaining activity,4%
COc1cc2c(cc1OC)C(=O)N(CC1CCN(Cc3cccc(C#N)c3)CC1)C2,ache,"enzyme activity, inhibitor",1 µM,inhibition,4.99%
N#Cc1ccc(/C=C/CN(CC[C@H](N)C(=O)O)C[C@H]2O[C@@H](n3cnc4c(N)ncnc43)[C@H](O)[C@@H]2O)cc1,"Histone-arginine methyltransferase CARM1 (CARM1, Homo sapiens, UniProt Q86X55)","enzyme activity, inhibitor",1 µM,activity vs control,100%
Cc1ccc(C(=O)NCc2ccsc2)cc1C#Cc1cn(C(C)C)c2ncnc(N)c12,MAP3K21,"enzyme activity, inhibitor",1 µM,activity vs control,81%
COc1cc2c(cc1OC)C(=O)N(CC1CCN(Cc3ccccn3)CC1)C2,ache,"enzyme activity, inhibitor",1 µM,inhibition,8.01%
O=C(NCCCNc1ccnc(Nc2cccc(NC(=O)N3CCCC3)c2)n1)C1CCC1,STK17B,"enzyme activity, inhibitor, radiometric",1 µM,remaining activity,17%
Cn1c2c(Cl)c(Cl)ccc2c2cn[nH]c(=O)c21,STK32A,"thermal stability, DSF",10 µM,ΔTm,-0.4 °C
Cc1nn(CC(F)(F)F)cc1Nc1ncc(C2CC2)c(NCc2ccc(S(N)(=O)=O)cc2)n1,STK17B,"enzyme activity, inhibitor, radiometric",1 µM,remaining activity,88%
COc1nccc(CN2Cc3cc(OC)c(OC)cc3C2=O)n1,ache,"enzyme activity, inhibitor",1 µM,inhibition,-0.39%
